# Test results reported in ChEMBL document CHEMBL1649304, “Efficacy of posaconazole as treatment and prophylaxis against Fusarium solani” (Antimicrob Agents Chemother, 2010).
# The source made the active and inactive calls. The rule behind the calls is not given here.
# Columns and labels:
# Fusarium solani [1] = assay: Antifungal activity against inoculum of 1x10^4 conidia/ml Fusarium solani isolate 95-2478 after 24 hrs by XTT assay; format: functional, organism-based; conditions: isolate 95-2478, 24 h
# Summary of the method: (§1)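 Isolate 95-2478 conidia were grown 10 days at 37°C on potato dextrose agar. They were exposed in microtiter trays to posaconazole (DMSO stock; final 0 to 8 μg/ml) in RPMI with 2% glucose and 0.165 M MOPS, pH 7.0. Incubation ran 24 or 48 h, and XTT reduction was read at 492 nm in triplicate. Absorbance was expressed as percent of growth control, and IC50/IC90 came from a four-parameter inhibitory sigmoid fit.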
# Fusarium solani [2] = assay: Antifungal activity against inoculum of 1x10^4 conidia/ml Fusarium solani isolate 95-2478 after 48 hrs by XTT assay; format: functional, organism-based; conditions: isolate 95-2478, 48 h; summary of the method: as §1
# Fusarium solani [3] = assay: Antifungal activity against inoculum of 1x10^5 conidia/ml Fusarium solani isolate 95-2478 after 24 hrs by XTT assay; format: functional, organism-based; conditions: isolate 95-2478, 24 h; summary of the method: as §1
# Fusarium solani [4] = assay: Antifungal activity against inoculum of 1x10^5 conidia/ml Fusarium solani isolate 95-2478 after 48 hrs by XTT assay; format: functional, organism-based; conditions: isolate 95-2478, 48 h; summary of the method: as §1
# [5] = Drug concentration in uninfected nonimmunosppressed ICR mouse serum at 50 mg/kg, po BID after 4 hrs; format: ADME, organism-based; set-up: dose 50 mg/kg, route oral; conditions: read-out: Drug uptake
# Summary of the method: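 Uninfected, nonimmunosuppressed mice received 5 oral-gavage BID doses, and serum was taken 4 h after the last dose. Serum (100 μl, duplicate) was placed in wells cut in potato dextrose agar seeded with Candida kefyr ATCC 66028 at 1 × 10^4 cells/ml. Inhibition zones were measured after 48 h, and concentration was interpolated from a standard curve.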
# Fusarium solani [6] = assay: Antifungal activity against high inoculum 2.9 x 10^6 conidia/animal Fusarium solani infected in ICR mouse assessed as rate of survival at 6.25 mg/kg, po BID treated after 12 hrs of inoculation; format: functional, organism-based; set-up: dose 6.25 mg/kg
# Summary of the method: (§2)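 Neutropenic ICR mice (5-fluorouracil 150 mg/kg i.v., day −1) were infected i.v. with F. solani 95-2478 conidia. Posaconazole oral suspension was gavaged BID starting 12 h postinoculation and continued to day 9, then mice were followed off therapy to day 15. Moribund mice were euthanized and death was recorded the next day. Median and percent survival come from Kaplan-Meier curves versus untreated controls.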
# Fusarium solani [7] = assay: Antifungal activity against high inoculum 2.9 x 10^6 conidia/animal Fusarium solani infected in ICR mouse assessed as rate of survival at 12.5 mg/kg, po BID treated after 12 hrs of inoculation; format: functional, organism-based; set-up: dose 12.5 mg/kg; summary of the method: as §2
# Fusarium solani [8] = assay: Antifungal activity against high inoculum 2.9 x 10^6 conidia/animal Fusarium solani infected in ICR mouse assessed as rate of survival at 25 mg/kg, po BID treated after 12 hrs of inoculation; format: functional, organism-based; set-up: dose 25 mg/kg; summary of the method: as §2
# Fusarium solani [9] = assay: Antifungal activity against high inoculum 2.9 x 10^6 conidia/animal Fusarium solani infected in ICR mouse assessed as rate of survival at 50 mg/kg, po BID treated after 12 hrs of inoculation; format: functional, organism-based; set-up: dose 50 mg/kg; summary of the method: as §2
# Fusarium solani [10] = assay: Antifungal activity against inoculum range 6.5 x 10^5 to 6.8 x 10^5 conidia/animal Fusarium solani infected in ICR mouse assessed as rate of survival at 6.25 mg/kg, po BID treated after 12 hrs of inoculation; format: functional, organism-based; set-up: dose 6.25 mg/kg; summary of the method: as §2
# Fusarium solani [11] = assay: Antifungal activity against inoculum range 6.5 x 10^5 to 6.8 x 10^5 conidia/animal Fusarium solani infected in ICR mouse assessed as rate of survival at 12.5 mg/kg, po BID treated after 12 hrs of inoculation; format: functional, organism-based; set-up: dose 12.5 mg/kg; summary of the method: as §2
# Fusarium solani [12] = assay: Antifungal activity against inoculum range 6.5 x 10^5 to 6.8 x 10^5 conidia/animal Fusarium solani infected in ICR mouse assessed as rate of survival at 25 mg/kg, po BID treated after 12 hrs of inoculation; format: functional, organism-based; set-up: dose 25 mg/kg; summary of the method: as §2
# Fusarium solani [13] = assay: Antifungal activity against inoculum range 6.5 x 10^5 to 6.8 x 10^5 conidia/animal Fusarium solani infected in ICR mouse assessed as rate of survival at 50 mg/kg, po BID treated after 12 hrs of inoculation; format: functional, organism-based; set-up: dose 50 mg/kg; summary of the method: as §2
# Fusarium solani [14] = assay: Antifungal activity against inoculum range 7.7 x 10^4 to 7.8 x 10^4 conidia/animal Fusarium solani infected in ICR mouse assessed as rate of survival at 6.25 mg/kg, po BID treated after 12 hrs of inoculation; format: functional, organism-based; set-up: dose 6.25 mg/kg; summary of the method: as §2
# Fusarium solani [15] = assay: Antifungal activity against inoculum range 7.7 x 10^4 to 7.8 x 10^4 conidia/animal Fusarium solani infected in ICR mouse assessed as rate of survival at 12.5 mg/kg, po BID treated after 12 hrs of inoculation; format: functional, organism-based; set-up: dose 12.5 mg/kg; summary of the method: as §2
# Fusarium solani [16] = assay: Antifungal activity against inoculum range 7.7 x 10^4 to 7.8 x 10^4 conidia/animal Fusarium solani infected in ICR mouse assessed as rate of survival at 25 mg/kg, po BID treated after 12 hrs of inoculation; format: functional, organism-based; set-up: dose 25 mg/kg; summary of the method: as §2
# Fusarium solani [17] = assay: Antifungal activity against inoculum range 7.7 x 10^4 to 7.8 x 10^4 conidia/animal Fusarium solani infected in ICR mouse assessed as rate of survival at 50 mg/kg, po BID treated after 12 hrs of inoculation; format: functional, organism-based; set-up: dose 50 mg/kg; summary of the method: as §2
# Fusarium solani [18] = assay: Antifungal activity against high inoculum 2.9 x 10^6 conidia/animal Fusarium solani infected in ICR mouse assessed as bacterial count in kidney tissue at 6.25 mg/kg, po BID treated after 12 hrs of inoculation; format: functional
# Summary of the method: (§3)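 Outbred ICR mice were made neutropenic with 5-fluorouracil 150 mg/kg i.v. 1 day before i.v. infection with F. solani isolate 95-2478 conidia (0.2 ml). Posaconazole oral suspension was given by gavage BID from 12 h after inoculation until day 9. Kidneys from moribund animals were homogenized and plated on potato dextrose agar, and CFU/g was counted after 48 h. Group medians were compared with untreated controls by Mann-Whitney.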
# Fusarium solani [19] = assay: Antifungal activity against high inoculum 2.9 x 10^6 conidia/animal Fusarium solani infected in ICR mouse assessed as bacterial count in kidney tissue at 12.5 mg/kg, po BID treated after 12 hrs of inoculation; format: functional; summary of the method: as §3
# Fusarium solani [20] = assay: Antifungal activity against high inoculum 2.9 x 10^6 conidia/animal Fusarium solani infected in ICR mouse assessed as bacterial count in kidney tissue at 25 mg/kg, po BID treated after 12 hrs of inoculation; format: functional; summary of the method: as §3
# Fusarium solani [21] = assay: Antifungal activity against high inoculum 2.9 x 10^6 conidia/animal Fusarium solani infected in ICR mouse assessed as bacterial count in kidney tissue at 50 mg/kg, po BID treated after 12 hrs of inoculation; format: functional; summary of the method: as §3
compound,measurement,setting,value
CC[C@@H]([C@H](C)O)n1ncn(-c2ccc(N3CCN(c4ccc(OC[C@@H]5CO[C@@](Cn6cncn6)(c6ccc(F)cc6F)C5)cc4)CC3)cc2)c1=O [POSACONAZOLE],IC50,Fusarium solani [1],1.7 µg/mL
same,IC90,Fusarium solani [1],4.1 µg/mL
same,IC50,Fusarium solani [2],4.7 µg/mL
same,IC90,Fusarium solani [2],> 8 µg/mL
same,IC90,Fusarium solani [3],7.2 µg/mL
same,IC90,Fusarium solani [3]; read-out: IC90,> 8 µg/mL
same,IC50,Fusarium solani [4],> 8 µg/mL
same,IC90,Fusarium solani [4],> 8 µg/mL
same,concentration at 4 h,[5],5300 ng/mL
same,Activity,Fusarium solani [6],Active
same,Activity,Fusarium solani [7],Active
same,Activity,Fusarium solani [8],Active
same,Activity,Fusarium solani [9],Active
same,Activity,Fusarium solani [10],Active
same,Activity,Fusarium solani [11],Active
same,Activity,Fusarium solani [12],Active
same,Activity,Fusarium solani [13],Active
same,Activity,Fusarium solani [14],Active
same,Activity,Fusarium solani [15],Active
same,Activity,Fusarium solani [16],Active
same,Activity,Fusarium solani [17],Active
same,log10CFU/g,Fusarium solani [18],5.6
same,log10CFU/g,Fusarium solani [19],5.3
same,log10CFU/g,Fusarium solani [20],5.3
same,log10CFU/g,Fusarium solani [21],5.2
